These results are taken from PubChem BioAssay.

SMILES strings stand for the structures. A number with no mark means an inactive call. Results filed as inconclusive are left out. Active and inactive are the calls of the source.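 The calls were made as follows, unless noted: active = inhibition over a set limit, the all-compound mean plus 3 SD, in both replicate runs; inconclusive = over that limit in just one replicate run; inactive = at or under that limit in both runs.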

A short description of assay [1]: S. cerevisiae growth inhibition in permissive medium (OD615), pilot counter-assay for S. cerevisiae lifespan shortening project, permissive growth control (AID 705;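 active = growth inhibition above 25% in both replicates, a cutoff set 3 SD above the mean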). Particulars: OD615, 24 h, at 10 µM, hits give high values. The procedure, abridged: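 assay system = Saccharomyces cerevisiae strain carrying genetically modified DeaD replicative-lifespan system | technique = absorbance (optical density) at 615 nm | buffer or medium = permissive raffinose/galactose medium | timing = cells pre-grown 4 h, then 24 h compound exposure, 30 °C humidified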

Assay [2] in a line: S. cerevisiae growth inhibition in restrictive medium, OD615, pilot screen, restrictive growth control, yeast lifespan reduction project (AID 706;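 active = growth inhibition above a set limit, 3 SD over mean compound inhibition, in both replicates, cut at about 43% in these data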;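 also: modified DeaD lifespan yeast strain shifted to restrictive glucose medium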). Particulars: OD615, 48 h, at 10 µM, hits give high values. The procedure, abridged: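 System: modified S. cerevisiae. Buffer or medium: CSMM-D glucose medium. Incubation: 4 h pre-growth plus 48 h compound exposure, 30 °C. Detection: absorbance (optical density) measured at 615 nm.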

Assay [3] is described as follows: doxorubicin toxicity protection in MRP-1 cells – H69AR cells, CellTiter-Glo, duplicate, MRP-1 activator project, pilot screen (AID 807;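 active = viability increase at or above a cutoff of the median across tested compounds plus 3 SD, cut at about 8.5% in these data, passing the limit was not always enough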;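 also: compound pretreatment 18-22 h then 72 h combined with doxorubicin; 0% = doxorubicin alone and 100% = vehicle without doxorubicin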). Conditions: H69AR viability with doxorubicin, CellTiter-Glo luminescence; at 10 µM; hits give high values.
Assay [4] in a line: viability of HCT116 without oncogenic beta-catenin – human colon tumor cells, pilot screen (AID 823;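 active = cell viability at or below a set limit in both duplicate runs, the limit being the all-compound median minus 4 SD, cut at about 23% in these data, passing the limit was not always enough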;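 also: 0% = wells killed by 20 µM Hyamine and 100% = untreated DMSO cell wells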). Particulars: HCT116 beta-catenin knockout viability, CellTiter-Glo, 60 h; at 10 µM; hits give low values.
The nature of assay [5]: viability of PTEN-null HCT116 cells – cell-based, HCT116 clonal line, CellTiter-Glo, pilot screen (AID 824;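 active = viability at or below 27.92% in each of two runs, the all-compound median minus 4 SD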;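 also: 0% = 20 µM Hyamine control and 100% = vehicle cell control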). Conditions: HCT116 PTEN-deleted viability, 60 h, at 10 µM, hits give low values.
Assay [6] is described as follows: RAM pathway blockade in budding yeast – dse1pr::URA3 reporter, 5-FOA selection, pilot screen (AID 869).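 Also: 0% = DMSO wells with no growth and 100% = 10 µM 1-NA-PP1 with full growth; RAM network block rescues cells from 5-FOA so hits raise OD615 growth.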 Particulars: S. cerevisiae dse1pr::URA3 5-FOA growth, OD615, 2 d; at 10 µM; hits give high values; strain carries analog-sensitive mutant Cbk1 kinase.
Assay [7] is described as follows: RAM signaling pathway blockade in yeast – S. cerevisiae, Pdr1DBD-CYC8 efflux-inhibited sensitized strain, primary screen (AID 1298;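 active = RAM network inhibition above 8.4% in each of two replicates, 3 SD over the compound average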;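 also: 0% = DMSO untreated cells without growth and 100% = 10 µM 1-NA-PP1 full growth; higher means more yeast growth rescued from 5-FOA killing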). Particulars: S. cerevisiae cbk1-as DSE1-URA3 strain, 5-FOA growth OD615, 2 d; at 50 µM; hits give high values.

For `CCc1nnc(NC(=O)C2CCCCC2)s1`, the growth inhibition was 5.8% in assay [1] and 14.7% in assay [2]. Besides, the viability increase in assay [3] is 1.12%. In addition, the viability was 109% in assay [4] and 106% in assay [5]. Besides, the inhibition in assay [6] was 0.455%. In assay [7], the RAM network inhibition was 1.04%.

Regarding `Cc1ccc(-c2nc3cccnc3o2)cc1NC(=O)COc1ccc(Cl)cc1C`, the growth inhibition in assay [1] was -19.4%; in assay [2] it was -8.21%. The viability increase in assay [3] was -8.36%. The viability in assay [4] was 17.5% (active); in assay [5] it was 4.66% (active). Moreover, the inhibition in assay [6] is 1.5%. Further, in assay [7], the RAM network inhibition is 8.1%.

In the case of `Cn1ccnc1-c1nc2ccccc2[nH]c1=O`, the growth inhibition in assay [1] is -6.04%; in assay [2], -15.6%. Moreover, the viability increase in assay [3] is -1.95%. Further, the viability is 101% in assay [4] and 95.5% in assay [5]. Besides, the inhibition in assay [6] was -0.695%. Further, the RAM network inhibition in assay [7] is -0.73%.

Take `Cc1ccc(Nc2nc(C3CC3)cs2)cc1`: the figures for the growth inhibition in assay [1] and in assay [2] were -8.21% and -0.01%, respectively. In addition, in assay [3], the viability increase was -1.97%. The viability in assay [4] was 92.5%; in assay [5], 90.5%. In addition, the inhibition in assay [6] is 1.38%. Moreover, the RAM network inhibition in assay [7] was 2.72%.

Regarding `COc1ccc(C(=O)c2c[nH]c3ccccc23)cc1`, the growth inhibition was -4.92% in assay [1] and 2.61% in assay [2]. Further, the viability increase in assay [3] is -1.32%. Besides, the viability in assay [4] is 101%; in assay [5], 96.4%. Further, the inhibition in assay [6] is 0.695%. Also, in assay [7], the RAM network inhibition is -1.45%.

Take `CCc1cccc(Nc2cc(C)nc3nc(C)nn23)c1`: the growth inhibition was -14.3% in assay [1] and -3.76% in assay [2]. Also, in assay [3], the viability increase is -3.25%. Moreover, the figures for the viability in assay [4] and in assay [5] were 96.7% and 88.3%, respectively. In assay [6], the inhibition was 2.72%. Also, the RAM network inhibition in assay [7] is 2.83%.

As to `O=C(c1cc(C2CC2)on1)N1CCOCC1`, the growth inhibition in assay [1] is -4.11%; in assay [2], -0.575%. For the same compound, in assay [3], the viability increase is 0.15%. The viability in assay [4] is 96%; in assay [5], 98.7%. Also, the inhibition in assay [6] is 1.57%. The RAM network inhibition in assay [7] was 2.93%.

With `N=c1n(-c2ccccc2)c(O)cc(=O)n1-c1ccccc1`, the values for the growth inhibition in assay [1] and in assay [2] were -1.26% and 1.77%, respectively. Moreover, the viability increase in assay [3] is 0.05%. Also, the viability in assay [4] is 98.1%; in assay [5], 99.5%. Also, the inhibition in assay [6] was 0.73%. The RAM network inhibition in assay [7] is 6.52%.

On to `Cc1ccc2oc(=O)c3cnn(CC(=O)N4CCc5ccccc5C4)c3c2c1`, for which the growth inhibition in assay [1] was -10.4%; in assay [2], -4.8%. For the same compound, the viability increase in assay [3] is -0.98%. In addition, the viability in assay [4] was 93.5%; in assay [5], 92.1%. In addition, the inhibition in assay [6] is 1.77%. Moreover, the RAM network inhibition in assay [7] is 3.4%.

`COC(=O)C1=C(C)N(C)C(C)=C(C(=O)OC)C1c1ccsc1`: the growth inhibition in assay [1] is -6.88%; in assay [2], -6.81%. The viability increase in assay [3] was -2.96%. For the same compound, the viability in assay [4] was 91.4%; in assay [5], 87.8%. For the same compound, the inhibition in assay [6] was 1.99%. Also, in assay [7], the RAM network inhibition is 2.51%.

For `CCCn1c(C(O)c2ccc3c(c2)OCO3)nc2ccccc21` (configuration not stated), the growth inhibition was 1.37% in assay [1] and -13.8% in assay [2]. Further, the viability increase in assay [3] was 0.23%. The values for the viability in assay [4] and in assay [5] were 100% and 102%, respectively. Further, the inhibition in assay [6] was 2.31%. Besides, the RAM network inhibition in assay [7] is 0.88%.

For `Cc1cc(C)n(-c2nnc(C)n2/N=C/c2cc(Br)ccc2OCc2ccccc2)n1`, the values for the growth inhibition in assay [1] and in assay [2] were -10.3% and 13.9%, respectively. The viability increase in assay [3] is -7.71%. Further, the viability in assay [4] was 12.4% (active); in assay [5] it was 8.96% (active). Besides, the inhibition in assay [6] is 0.37%. In addition, the RAM network inhibition in assay [7] was -1.07%.

Turning to `OC(COc1ccc(Cl)c2ccccc12)CN1CCN(c2ccccn2)CC1` (configuration not stated), the growth inhibition in assay [1] is -5.89%; in assay [2], -11.6%. Moreover, the viability increase in assay [3] was -3.19%. The viability in assay [4] was 94.9%; in assay [5] it was 95.2%. Moreover, in assay [6], the inhibition was -0.275%. Moreover, the RAM network inhibition in assay [7] was 4.46%.

As for `CCOc1ccc(N=Cc2c(O)cc(C)oc2=O)cc1`, the figures for the growth inhibition in assay [1] and in assay [2] were -1.27% and 8.93%, respectively. In addition, in assay [3], the viability increase is -2.82%. The viability in assay [4] was 107%; in assay [5] it was 101%. Further, in assay [6], the inhibition is 1.21%. In addition, the RAM network inhibition in assay [7] was 1.99%.

As for `Cn1c2ccccc2c2c(C(=O)O)cn(C3CCCC3)c(=O)c21`, the growth inhibition is 3.4% in assay [1] and 1.83% in assay [2]. For the same compound, the viability increase in assay [3] was -3.21%. Moreover, the values for the viability in assay [4] and in assay [5] were 91.4% and 91.7%, respectively. In assay [6], the inhibition is 1.46%. Further, in assay [7], the RAM network inhibition is 4.9%.

Consider `CC(C)C12CN3CC(C(C)C)(CN(C1)C31C(=O)Nc3ccccc31)C2=O` (configuration not stated), for which the growth inhibition is -16.5% in assay [1] and -17.8% in assay [2]. The viability increase in assay [3] is -0.6%. Also, the viability in assay [4] was 90.3%; in assay [5] it was 101%. Besides, the inhibition in assay [6] is 1.05%. Besides, the RAM network inhibition in assay [7] was 3.39%.
